ChEMBL document CHEMBL4699407, “Isoquinoline thiosemicarbazone displays potent anticancer activity with in vivo efficacy against aggressive leukemias” (RSC Med Chem, 2020)
Activity calls are given as the source filed them. The calls are words filed in the database; no cut-off is given here.

Tests used:
MIA PaCa-2 [1] = test: Cytotoxicity against human MIA PaCa2 cells assessed as reduction in cell viability at 25 nM in presence of Cu2+ and BCPS incubated for 24 hrs by trypan blue assay; assay type: functional, cell-based
Summary of the method: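 MIAPACA2 cells were given 25 nM compound plus 20 μM Cu(II) for 24 h, with or without the membrane-impermeable copper chelator bathocuproine disulfonate (300 μM). Viable cells were measured by trypan blue exclusion on a Vi-Cell counter.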

MIA PaCa-2 [2] = test: Cytotoxicity against human MIA PaCa2 cells assessed as reduction in cell viability in presence of Cu2+ incubated for 72 hrs by cell titer-glo luminescent cell viability assay; assay type: functional, cell-based; details: MIA PaCa-2, 72 h
Summary of the method: (§1)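 Cells were grown in DMEM or RPMI with 10% FBS, without antibiotics, at 37 °C, 20% O2, 5% CO2. Adherent lines were seeded at 500 cells/well. Serially diluted compound was given with 20 μM Cu(II) (CuCl2) for 72 h; leukemia models received pre-formed 1:1 copper complex. ATP was read by CellTiter-Glo luminescence. IC50 is relative to DMSO-treated cells.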

MIA PaCa-2 [3] = test: Cytotoxicity against human MIA PaCa2 cells assessed as reduction in cell viability 72 hrs by cell titer-glo luminescent cell viability assay; assay type: functional
Summary of the method: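 MIAPACA2 cells in conventional medium without copper supplement got serially diluted compound for 72 h. ATP content was read by CellTiter-Glo, and IC90 (90% proliferation inhibition vs DMSO control) was calculated.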

MIA PaCa-2 [4] = test: Cytotoxicity against human MIA PaCa2 cells assessed as reduction in cell viability at 25 nM in presence of Zn2+ incubated for 72 hrs by cell titer-glo luminescent cell viability assay; assay type: functional, cell-based
Summary of the method: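 MIAPACA2 cells were exposed to compound for 72 h with 20 μM Fe(II) or Zn(II) supplement. Proliferation was read by CellTiter-Glo ATP luminescence.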

SW1990 = test: Cytotoxicity against human SW1990 cells assessed as reduction in cell viability in presence of Cu2+ incubated for 72 hrs by cell titer-glo luminescent cell viability assay; assay type: functional, cell-based; details: SW1990, 72 h; summary of the method: as §1
HPAF-II = test: Cytotoxicity against human HPAF-II cells assessed as reduction in cell viability in presence of Cu2+ incubated for 72 hrs by cell titer-glo luminescent cell viability assay; assay type: functional, cell-based; summary of the method: as §1
PANC-03-27 = test: Cytotoxicity against human PANC-03-27 cells assessed as reduction in cell viability in presence of Cu2+ incubated for 72 hrs by cell titer-glo luminescent cell viability assay; assay type: functional, cell-based; details: PANC-03-27, 72 h; summary of the method: as §1
[5] = Cytotoxicity against human A13A cells assessed as reduction in cell viability in presence of Cu2+ incubated for 72 hrs by cell titer-glo luminescent cell viability assay; assay type: functional, cell-based; summary of the method: as §1
NCI-H1963 = test: Cytotoxicity against human NCI-H1963 cells assessed as reduction in cell viability in presence of Cu2+ incubated for 72 hrs by cell titer-glo luminescent cell viability assay; assay type: functional, cell-based; details: NCI-H1963, 72 h; summary of the method: as §1
MIA PaCa-2 [6] = test: Induction of apoptosis in human MIA PaCa-2 cells assessed as increase in early apoptotic cells at 25 nM in presence of Cu2+ incubated for 72 hrs by annexin V and propidium iodide staining based flow cytometry analysis relative to control; assay type: functional
Summary of the method: (§2)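 Cells given 25 nM compound with or without 20 μM Cu(II) and/or the ATR inhibitor VE-822 at 250 nM for 72 h. Stained with annexin V-FITC and propidium iodide, then analysed on a five-laser flow cytometer to score viable, early apoptotic, late apoptotic and necrotic fractions against vehicle.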

MIA PaCa-2 [7] = test: Induction of apoptosis in human MIA PaCa-2 cells assessed as increase in necrotic cells at 25 nM in presence of Cu2+ and ATRi incubated for 72 hrs by annexin V and propidium iodide staining based flow cytometry analysis relative to control; assay type: functional; summary of the method: as §2
MIA PaCa-2 [8] = test: Induction of apoptosis in human MIA PaCa-2 cells assessed as increase in late apoptotic cells at 25 nM incubated for 72 hrs by annexin V and propidium iodide staining based flow cytometry analysis relative to control; assay type: functional; summary of the method: as §2
MIA PaCa-2 [9] = test: Induction of apoptosis in human MIA PaCa-2 cells assessed as increase in necrotic cells at 25 nM incubated for 72 hrs by annexin V and propidium iodide staining based flow cytometry analysis relative to control; assay type: functional; summary of the method: as §2
MIA PaCa-2 [10] = test: Induction of apoptosis in human MIA PaCa-2 cells assessed as decrease in viable cells at 25 nM in presence of ATRi incubated for 72 hrs by annexin V and propidium iodide staining based flow cytometry analysis relative to control; assay type: functional; summary of the method: as §2
MIA PaCa-2 [11] = test: Induction of apoptosis in human MIA PaCa-2 cells assessed as increase in late apoptotic cells at 25 nM in presence of ATRi incubated for 72 hrs by annexin V and propidium iodide staining based flow cytometry analysis relative to control; assay type: functional; summary of the method: as §2
MIA PaCa-2 [12] = test: Induction of DNA damage in human MIA PaCa-2 cells assessed as decrease in rGTP level at 25 nM in presence of Cu2+ incubated for 48 hrs by LC-MS/MS analysis; assay type: functional, cell-based
Summary of the method: (§3)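 Cells in DMEM or RPMI with 10% FBS, 37 °C, 5% CO2. Treated with 25 nM compound plus 20 μM Cu(II) for 48 h. Nucleotide pools quantified by LC-MS/MS with multiple reaction monitoring. Cells were in glucose-free DMEM with 10% dialyzed FBS and 11 mM [U-13C6]glucose for 48 h, and glucose-labeled pools were compared. Mean ± SD, n = 3, two-way ANOVA with Bonferroni correction.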

MIA PaCa-2 [13] = test: Induction of DNA damage in human MIA PaCa-2 cells assessed as decrease in dATP level at 25 nM in presence of Cu2+ incubated for 48 hrs by LC-MS/MS analysis; assay type: functional, cell-based; summary of the method: as §3
MIA PaCa-2 [14] = test: Induction of DNA damage in human MIA PaCa-2 cells assessed as decrease in ATP level at 25 nM in presence of Cu2+ incubated for 48 hrs by LC-MS/MS analysis; assay type: functional, cell-based
Summary of the method: (§4)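 MIAPACA2 cells were given 25 nM compound plus 20 μM Cu(II) for 48 h in glucose-free DMEM with 10% dialyzed FBS and 11 mM [U-13C6]glucose. Nucleotide pools were quantified by LC-MS/MS with multiple reaction monitoring. Mean ± SD, n = 3, two-way ANOVA with Bonferroni correction.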

MIA PaCa-2 [15] = test: Induction of DNA damage in human MIA PaCa-2 cells assessed as decrease in GTP level at 25 nM in presence of Cu2+ incubated for 48 hrs by LC-MS/MS analysis; assay type: functional, cell-based; summary of the method: as §4
MIA PaCa-2 [16] = test: Anti-OXPHOS activity in human MIA PaCa-2 cells assessed as reduction in oxygen consumption rate at 25 nM in presence of Cu2+ incubated for 24 hrs by […]; assay type: functional, cell-based; details: Mitochondria
Summary of the method: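 Cellular Mito Stress Test: cells treated 24 h with 25 nM compound plus 20 μM Cu(II), then incubated in unbuffered DMEM with 25 mM glucose, 1 mM pyruvate and 2 mM glutamine. OCR was read on an XF24 analyzer and normalized per μg protein. It was read at baseline and after serial 1 μM oligomycin, 0.75 μM FCCP, and 1 μM rotenone plus myxothiazol.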

MIA PaCa-2 [17] = test: Cytotoxicity against human MIA PaCa2 cells assessed as reduction in cell viability at 25 nM in presence of Cu2+ and 2-DG incubated for 48 hrs by trypan blue assay; assay type: functional, cell-based
Summary of the method: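 MIAPACA2 cells were given 25 nM compound plus 20 μM Cu(II), with or without 2-deoxyglucose (2 mM), for 48 h. Viability was read by trypan blue staining on a Vi-Cell counter. Mean ± SD, n = 2, Student t-test.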

For `CN(C)C(=S)NN=Cc1nccc2cc(F)ccc12`, the Activity (MIA PaCa-2 [1]) was “inactive”, the IC90 (MIA PaCa-2 [2]) was 21.6 nM and the IC90 (MIA PaCa-2 [3]) was 111 nM. For the same molecule, the Activity (MIA PaCa-2 [4]) was “inactive”, the IC50 (SW1990) was 1 nM and the IC50 (HPAF-II) was 1 nM. For the same molecule, the IC50 (PANC-03-27) was 1 nM, the IC50 [5] was 1 nM and the IC50 (NCI-H1963) was 1 nM. It also gave an Activity (MIA PaCa-2 [6]) of 13.9%, an Activity (MIA PaCa-2 [7]) of 4.72% and an Activity (MIA PaCa-2 [8]) of 0.79%. The Activity (MIA PaCa-2 [9]) was 2.49%, the Activity (MIA PaCa-2 [10]) was 64.7% and the Activity (MIA PaCa-2 [11]) was 18.8%. For the same molecule, the Activity (MIA PaCa-2 [12]) was “Active”, the Activity (MIA PaCa-2 [13]) was “inactive” and the Activity (MIA PaCa-2 [14]) was “inactive”. For the same molecule, the Activity (MIA PaCa-2 [15]) was “inactive”, the Activity (MIA PaCa-2 [16]) was “Active” and the Activity (MIA PaCa-2 [17]) was “Active”.
